Assay results reported in ChEMBL document CHEMBL3576819, “Design, synthesis, biological evaluation and molecular docking studies of phenylpropanoid derivatives as potent anti-hepatitis B virus agents” (Eur J Med Chem, 2015).
One block for each compound: values may come before it.

Experiments:
Hepatitis B virus [1] = experiment: Antiviral activity against Hepatitis B virus infected in human HepG2.2.15 cells assessed as inhibition of HBsAg secretion at 150 uM after 6 days by ELISA; type: functional; settings: HepG2 2.2.15, 144 h
How it was run: (§1)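 HepG2.2.15 cells (MEM, 10% FBS, 380 µg/ml G418) seeded at 1×10^5 cells/ml, held 24 h at 37 °C, then treated with various drug concentrations; medium with drug renewed every 3 d for up to 9 d. Culture medium sampled on days 3, 6 and 9, stored at -20 °C, and assayed for secreted antigen. Lamivudine as positive control; IC50 = 50% inhibition of secretion; means of at least two experiments.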

Hepatitis B virus [2] = experiment: Antiviral activity against Hepatitis B virus infected in human HepG2.2.15 cells assessed as inhibition of HBeAg secretion at 150 uM after 9 days by ELISA; type: functional; settings: HepG2 2.2.15, 216 h; how it was run: as §1
[3] = Selectivity index, ratio of CC50 for human HepG2.2.15 cells to IC50 for Hepatitis B virus infected in human HepG2.2.15 cells assessed as inhibition of HBeAg secretion; type: functional
How it was run: (§2)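 Selectivity index computed as CC50/IC50, with CC50 from cell death of HepG2.2.15 cells after 9 days of treatment (OD 450 nm) and IC50 from 50% inhibition of HBeAg or HBsAg secretion in the same cells; medium with drug renewed every 3 d.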

Hepatitis B virus [4] = experiment: Antiviral activity against Hepatitis B virus infected in human HepG2.2.15 cells assessed as inhibition of HBeAg secretion at 37.5 uM after 9 days by ELISA; type: functional; settings: HepG2 2.2.15, 216 h; how it was run: as §1
Hepatitis B virus [5] = experiment: Antiviral activity against Hepatitis B virus infected in human HepG2.2.15 cells assessed as inhibition of HBsAg secretion at 300 uM after 3 days by ELISA; type: functional; settings: HepG2 2.2.15, 72 h; how it was run: as §1
Hepatitis B virus [6] = experiment: Antiviral activity against Hepatitis B virus infected in human HepG2.2.15 cells assessed as inhibition of HBeAg secretion at 75 uM after 6 days by ELISA; type: functional; settings: HepG2 2.2.15, 144 h; how it was run: as §1
Hepatitis B virus [7] = experiment: Antiviral activity against Hepatitis B virus infected in human HepG2.2.15 cells assessed as cell survival at 37.5 uM after 9 days (reference value: 100%); type: functional; settings: HepG2 2.2.15, 216 h
How it was run: (§3)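 HepG2.2.15 cells (MEM, 10% FBS, 380 µg/ml G418, 37 °C, 5% CO2) seeded at 1×10^5 cells/ml, cultured 24 h, then exposed to various drug concentrations; drug-containing medium renewed every 3 d. OD read at 450 nm after 9 days; percent cell death calculated; CC50 = concentration killing 50% of cells. Means of at least two experiments.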

Hepatitis B virus [8] = experiment: Antiviral activity against Hepatitis B virus infected in human HepG2.2.15 cells assessed as inhibition of HBeAg secretion at 300 uM after 6 days by ELISA; type: functional; settings: HepG2 2.2.15, 144 h; how it was run: as §1
Hepatitis B virus [9] = experiment: Antiviral activity against Hepatitis B virus infected in human HepG2.2.15 cells assessed as inhibition of HBeAg secretion by ELISA; type: functional, organism-based; settings: HepG2 2.2.15; how it was run: as §1
Hepatitis B virus [10] = experiment: Antiviral activity against Hepatitis B virus infected in human HepG2.2.15 cells assessed as inhibition of HBeAg secretion at 75 uM after 3 days by ELISA; type: functional; settings: HepG2 2.2.15, 72 h; how it was run: as §1
Hepatitis B virus [11] = experiment: Antiviral activity against Hepatitis B virus infected in human HepG2.2.15 cells assessed as cell survival at 75 uM after 9 days (reference value: 100%); type: functional; settings: HepG2 2.2.15, 216 h; how it was run: as §3
Hepatitis B virus [12] = experiment: Antiviral activity against Hepatitis B virus infected in human HepG2.2.15 cells assessed as inhibition of HBsAg secretion at 75 uM after 6 days by ELISA; type: functional; settings: HepG2 2.2.15, 144 h; how it was run: as §1
Hepatitis B virus [13] = experiment: Antiviral activity against Hepatitis B virus infected in human HepG2.2.15 cells assessed as inhibition of HBeAg secretion at 300 uM after 3 days by ELISA; type: functional; settings: HepG2 2.2.15, 72 h; how it was run: as §1
Hepatitis B virus [14] = experiment: Antiviral activity against Hepatitis B virus infected in human HepG2.2.15 cells assessed as inhibition of HBsAg secretion at 37.5 uM after 6 days by ELISA; type: functional; settings: HepG2 2.2.15, 144 h; how it was run: as §1
Hepatitis B virus [15] = experiment: Antiviral activity against Hepatitis B virus infected in human HepG2.2.15 cells assessed as inhibition of HBsAg secretion at 75 uM after 3 days by ELISA; type: functional; settings: HepG2 2.2.15, 72 h; how it was run: as §1
Hepatitis B virus [16] = experiment: Antiviral activity against Hepatitis B virus infected in human HepG2.2.15 cells assessed as inhibition of HBsAg secretion at 37.5 uM after 3 days by ELISA; type: functional; settings: HepG2 2.2.15, 72 h; how it was run: as §1
Hepatitis B virus [17] = experiment: Antiviral activity against Hepatitis B virus infected in human HepG2.2.15 cells assessed as cell survival at 300 uM after 9 days (reference value: 100%); type: functional; settings: HepG2 2.2.15, 216 h; how it was run: as §3
Hepatitis B virus [18] = experiment: Antiviral activity against Hepatitis B virus infected in human HepG2.2.15 cells assessed as inhibition of HBeAg secretion at 75 uM after 9 days by ELISA; type: functional; settings: HepG2 2.2.15, 216 h; how it was run: as §1
[19] = Selectivity index, ratio of CC50 for human HepG2.2.15 cells to IC50 for Hepatitis B virus infected in human HepG2.2.15 cells assessed as inhibition of HBsAg secretion; type: functional; how it was run: as §2
Hepatitis B virus [20] = experiment: Antiviral activity against Hepatitis B virus infected in human HepG2.2.15 cells assessed as cell survival at 150 uM after 9 days (reference value: 100%); type: functional; settings: HepG2 2.2.15, 216 h; how it was run: as §3
Hepatitis B virus [21] = experiment: Antiviral activity against Hepatitis B virus infected in human HepG2.2.15 cells assessed as inhibition of HBsAg secretion at 300 uM after 6 days by ELISA; type: functional; settings: HepG2 2.2.15, 144 h; how it was run: as §1
Hepatitis B virus [22] = experiment: Antiviral activity against Hepatitis B virus infected in human HepG2.2.15 cells assessed as inhibition of HBeAg secretion at 37.5 uM after 6 days by ELISA; type: functional; settings: HepG2 2.2.15, 144 h; how it was run: as §1
Hepatitis B virus [23] = experiment: Antiviral activity against Hepatitis B virus infected in human HepG2.2.15 cells assessed as inhibition of HBsAg secretion at 37.5 uM after 9 days by ELISA; type: functional; settings: HepG2 2.2.15, 216 h; how it was run: as §1
Hepatitis B virus [24] = experiment: Antiviral activity against Hepatitis B virus infected in human HepG2.2.15 cells assessed as inhibition of HBsAg secretion at 300 uM after 9 days by ELISA; type: functional; settings: HepG2 2.2.15, 216 h; how it was run: as §1
Hepatitis B virus [25] = experiment: Antiviral activity against Hepatitis B virus infected in human HepG2.2.15 cells assessed as inhibition of HBsAg secretion at 75 uM after 9 days by ELISA; type: functional; settings: HepG2 2.2.15, 216 h; how it was run: as §1
Hepatitis B virus [26] = experiment: Antiviral activity against Hepatitis B virus infected in human HepG2.2.15 cells assessed as inhibition of HBeAg secretion at 150 uM after 3 days by ELISA; type: functional; settings: HepG2 2.2.15, 72 h; how it was run: as §1
Hepatitis B virus [27] = experiment: Antiviral activity against Hepatitis B virus infected in human HepG2.2.15 cells assessed as inhibition of HBsAg secretion by ELISA; type: functional, organism-based; settings: HepG2 2.2.15; how it was run: as §1
Hepatitis B virus [28] = experiment: Antiviral activity against Hepatitis B virus infected in human HepG2.2.15 cells assessed as inhibition of HBsAg secretion at 150 uM after 3 days by ELISA; type: functional; settings: HepG2 2.2.15, 72 h; how it was run: as §1
Hepatitis B virus [29] = experiment: Antiviral activity against Hepatitis B virus infected in human HepG2.2.15 cells assessed as inhibition of HBeAg secretion at 150 uM after 6 days by ELISA; type: functional; settings: HepG2 2.2.15, 144 h; how it was run: as §1
[30] = Cytotoxicity against human HepG2.2.15 cells assessed as cell death after 9 days by MTT assay; type: cell-based, HepG2 2.2.15; how it was run: as §3
Hepatitis B virus [31] = experiment: Antiviral activity against Hepatitis B virus infected in human HepG2.2.15 cells assessed as inhibition of HBsAg secretion at 150 uM after 9 days by ELISA; type: functional; settings: HepG2 2.2.15, 216 h; how it was run: as §1
Hepatitis B virus [32] = experiment: Antiviral activity against Hepatitis B virus infected in human HepG2.2.15 cells assessed as inhibition of HBeAg secretion at 300 uM after 9 days by ELISA; type: functional; settings: HepG2 2.2.15, 216 h; how it was run: as §1
Hepatitis B virus [33] = experiment: Antiviral activity against Hepatitis B virus infected in human HepG2.2.15 cells assessed as inhibition of HBeAg secretion at 37.5 uM after 3 days by ELISA; type: functional; settings: HepG2 2.2.15, 72 h; how it was run: as §1

- IC50 (Hepatitis B virus [9]): 81.8 µM
- IC50 (Hepatitis B virus [27]): 64.6 µM
Compound: O=C(/C=C/c1ccc2c(c1)OCO2)O/N=C/c1ccco1
- inhibition at 150 µM (Hepatitis B virus [1]): 70.4%
- inhibition at 150 µM (Hepatitis B virus [2]): 59.1%
- Ratio CC50/IC50 [3]: 5.86
- inhibition at 37.5 µM (Hepatitis B virus [4]): 30.3%
- inhibition at 300 µM (Hepatitis B virus [5]): 57.9%
- inhibition at 75 µM (Hepatitis B virus [6]): 45.8%
- viability at 37.5 µM (Hepatitis B virus [7]): 94.4%
- inhibition at 300 µM (Hepatitis B virus [8]): 71%
- inhibition at 75 µM (Hepatitis B virus [10]): 24.8%
- viability at 75 µM (Hepatitis B virus [11]): 85.5%
- inhibition at 75 µM (Hepatitis B virus [12]): 54.6%
- inhibition at 300 µM (Hepatitis B virus [13]): 47.2%
- inhibition at 37.5 µM (Hepatitis B virus [14]): 31.5%
- inhibition at 75 µM (Hepatitis B virus [15]): 31.2%
- inhibition at 37.5 µM (Hepatitis B virus [16]): 22.3%
- viability at 300 µM (Hepatitis B virus [17]): 43%
- inhibition at 75 µM (Hepatitis B virus [18]): 47%
- Ratio CC50/IC50 [19]: 7.42
- viability at 150 µM (Hepatitis B virus [20]): 73.8%
- inhibition at 300 µM (Hepatitis B virus [21]): 79.5%
- inhibition at 37.5 µM (Hepatitis B virus [22]): 26%
- inhibition at 37.5 µM (Hepatitis B virus [23]): 32.4%
- inhibition at 300 µM (Hepatitis B virus [24]): 85.4%
- inhibition at 75 µM (Hepatitis B virus [25]): 59.5%
- inhibition at 150 µM (Hepatitis B virus [26]): 35.2%
- inhibition at 150 µM (Hepatitis B virus [28]): 42.9%
- inhibition at 150 µM (Hepatitis B virus [29]): 56.5%
- CC50 at 216 h [30]: 480 µM
- inhibition at 150 µM (Hepatitis B virus [31]): 70.5%
- inhibition at 300 µM (Hepatitis B virus [32]): 86.7%
- inhibition at 37.5 µM (Hepatitis B virus [33]): 16.9%

- IC50 (Hepatitis B virus [9]): 118 µM
- IC50 (Hepatitis B virus [27]): 75.8 µM
Compound: O=C(/C=C/c1ccc2c(c1)OCO2)O/N=C/c1cccs1
- inhibition at 150 µM (Hepatitis B virus [1]): 63.2%
- inhibition at 150 µM (Hepatitis B virus [2]): 51.5%
- Ratio CC50/IC50 [3]: 2.26
- inhibition at 37.5 µM (Hepatitis B virus [4]): 25.4%
- inhibition at 300 µM (Hepatitis B virus [5]): 58.3%
- inhibition at 75 µM (Hepatitis B virus [6]): 32%
- viability at 37.5 µM (Hepatitis B virus [7]): 112%
- inhibition at 300 µM (Hepatitis B virus [8]): 63.2%
- inhibition at 75 µM (Hepatitis B virus [10]): 25.7%
- viability at 75 µM (Hepatitis B virus [11]): 105%
- inhibition at 75 µM (Hepatitis B virus [12]): 45.4%
- inhibition at 300 µM (Hepatitis B virus [13]): 51.3%
- inhibition at 37.5 µM (Hepatitis B virus [14]): 29.6%
- inhibition at 75 µM (Hepatitis B virus [15]): 32.1%
- inhibition at 37.5 µM (Hepatitis B virus [16]): 20.4%
- viability at 300 µM (Hepatitis B virus [17]): 79.4%
- inhibition at 75 µM (Hepatitis B virus [18]): 42.9%
- Ratio CC50/IC50 [19]: 3.51
- viability at 150 µM (Hepatitis B virus [20]): 92.2%
- inhibition at 300 µM (Hepatitis B virus [21]): 87.5%
- inhibition at 37.5 µM (Hepatitis B virus [22]): 20.6%
- inhibition at 37.5 µM (Hepatitis B virus [23]): 29.7%
- inhibition at 300 µM (Hepatitis B virus [24]): 88.1%
- inhibition at 75 µM (Hepatitis B virus [25]): 52%
- inhibition at 150 µM (Hepatitis B virus [26]): 33.5%
- inhibition at 150 µM (Hepatitis B virus [28]): 46.3%
- inhibition at 150 µM (Hepatitis B virus [29]): 46.1%
- CC50 at 216 h [30]: 266 µM
- inhibition at 150 µM (Hepatitis B virus [31]): 63.1%
- inhibition at 300 µM (Hepatitis B virus [32]): 71.6%
- inhibition at 37.5 µM (Hepatitis B virus [33]): 15.9%
